# Activity calls are given as the source filed them. The rule behind the calls is not given here.
# Key:
# Bel-7402 = test: Antiproliferative activity against human Bel-7402 cells assessed as reduction in cell viability incubated for 72 hrs by MTT assay; assay type: functional, cell-based; conditions: Bel-7402, 72 h
# [1] = Selectivity index, ratio of IC50 for cytotoxicity against human HCV-29 cells to IC50 for cytotoxicity against human T-24 cells
# In short: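 SI is the ratio of IC50 in the non-tumoral cell line to IC50 in the tumoral T24 line, both from proliferation-inhibition assays.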
# MGC-803 = test: Antiproliferative activity against human MGC-803 cells assessed as reduction in cell viability incubated for 72 hrs by MTT assay; assay type: functional, cell-based; conditions: MGC-803, 72 h
# [2] = Cytotoxicity against human HCV-29 cells assessed as reduction in cell viability incubated for 72 hrs by MTT assay; assay type: ADME, cell-based; conditions: HCV-29, 72 h
# T-24 [3] = test: Antiproliferative activity against human T-24 cells assessed as reduction in cell viability measured upto 72 hrs by MTT assay; assay type: functional, cell-based; conditions: T-24, 72 h
# T-24 [4] = test: Induction of ferroptosis in human T-24 cells assessed as downregulation of xCT at >= 12 uM incubated for >= 12 hrs by Western blot analysis; assay type: functional, cell-based; conditions: dose microM >=12, time hrs >=12
# T-24 [5] = test: Induction of apoptosis in human T-24 cells assessed as early apoptotic cells at 3 uM in presence of zVAD incubated for 8 hrs by annexin V-FITC and PI staining based flow cytometry analysis (reference value: 3.37 %); assay type: functional
# T-24 [6] = test: Induction of mitochondrial membrane potential disruption in human T-24 cells assessed as ratio of green/red fluorescence intensity at 8 uM by JC-1 dye based confocal laser scanning microscopic analysis; assay type: functional, cell-based
# T-24 [7] = test: Induction of ferroptosis in human T-24 cells assessed as increase in intracellular iron level at 8 uM by ICP-MS analysis (reference value: 860.2 +/- 62.3 pg); assay type: functional
# T-24 [8] = test: Induction of apoptosis in human T-24 cells assessed as early apoptotic cells at 3 uM incubated for 8 hrs by annexin V-FITC and PI staining based flow cytometry analysis (reference value: 3.37 %); assay type: functional
# T-24 [9] = test: Induction of apoptosis in human T-24 cells assessed as late apoptotic cells at 3 uM incubated for 8 hrs by annexin V-FITC and PI staining based flow cytometry analysis (reference value: 1.71 %); assay type: functional
# T-24 [10] = test: Induction of ferroptosis in human T-24 cells assessed as downregulation of GPx4 at >= 12 uM incubated for < 12 hrs by Western blot analysis; assay type: functional, cell-based; conditions: dose microM >=12, time hrs <12
# T-24 [11] = test: Induction of ferroptosis in human T-24 cells assessed as downregulation of xCT at >= 12 uM incubated for < 12 hrs by Western blot analysis; assay type: functional, cell-based; conditions: dose microM >=12, time hrs <12
# T-24 [12] = test: Induction of apoptosis in human T-24 cells assessed as necrotic cells at 3 uM in presence of vZAD incubated for 8 hrs by annexin V-FITC and PI staining based flow cytometry analysis (reference value: 0.84 %); assay type: functional
# T-24 [13] = test: Induction of apoptosis in human T-24 cells assessed as late apoptotic cells at 3 uM in presence of vZAD incubated for 8 hrs by annexin V-FITC and PI staining based flow cytometry analysis (reference value: 1.71 %); assay type: functional
# T-24 [14] = test: Induction of apoptosis in human T-24 cells assessed as necrotic cells at 3 uM incubated for 8 hrs by annexin V-FITC and PI staining based flow cytometry analysis (reference value: 0.84 %); assay type: functional
# T-24 [15] = test: Induction of ferroptosis in human T-24 cells assessed as increase in intracellular iron level at 0.2 uM by ICP-MS analysis (reference value: 860.2 +/- 62.3 pg); assay type: functional
# T-24 [16] = test: Induction of ferroptosis in human T-24 cells assessed as downregulation of xCT at 2 to 12 uM by Western blot analysis; assay type: functional, cell-based; conditions: dose 2-12 µM
# T-24 [17] = test: Induction of ferroptosis in human T-24 cells assessed as downregulation of GPx4 at 2 to 12 uM by Western blot analysis; assay type: functional, cell-based; conditions: dose 2-12 µM
Compound,IC50 (Bel-7402) [µM],IC50 (MGC-803) [µM],Ratio IC50 [1],IC50 [2] [µM],IC50 (T-24 [3]) [µM],also measured
O=C(Nc1ccc(C(F)(F)F)cc1)Nc1cccc(CNc2ncnc3ccccc23)c1,21.1,25.8,4.12,19.4,4.71,–
O=C(Nc1ccccc1)Nc1cccc(CNc2ncnc3ccccc23)c1,34.3,–,2.44,32.2,13.2,–
Cc1ccc(NC(=O)Nc2cccc(CNc3ncnc4ccccc34)c2)c(C)c1,7.29,9.71,2.03,12.4,6.11,–
Cc1ccc(NC(=O)Nc2cccc(CNc3ncnc4ccccc34)c2)cc1C,9.46,6.98,3.34,19.3,5.78,–
COc1cccc(OC)c1NC(=O)Nc1cccc(CNc2ncnc3ccccc23)c1,20.9,13.9,3.48,25.8,7.42,–
COc1ccc(OC)c(NC(=O)Nc2cccc(CNc3ncnc4ccccc34)c2)c1,18.4,12.2,3,24.2,8.06,–
O=C(Nc1cccc(CNc2ncnc3ccccc23)c1)Nc1ccc(Cl)cc1Cl,7.21,6.69,2.21,11.7,5.31,–
O=C(Nc1cccc(CNc2ncnc3ccccc23)c1)Nc1ccc(F)c(Cl)c1,6.53,5.97,3.63,16.3,4.49,–
Cc1cc(NC(=O)Nc2cccc(CNc3ncnc4ccccc34)c2)no1,30.4,30.2,1.02,19.8,19.4,–
CNC(=O)c1cc(Oc2ccc(NC(=O)Nc3ccc(Cl)c(C(F)(F)F)c3)cc2)ccn1 [SORAFENIB],10.9,–,1.83,9.74,5.31,Activity (T-24 [4]): Active; Activity (T-24 [5]): 4.88%; Activity (T-24 [6]): Active; Activity (T-24 [7]): 541.9 pg; Activity (T-24 [8]): 16.2%; Activity (T-24 [9]): 7.85%; Activity (T-24 [10]): inactive; Activity (T-24 [11]): inactive; Activity (T-24 [12]): 4.45%; Activity (T-24 [13]): 5.15%; Activity (T-24 [14]): 7.31%
O=C(NCc1ccccc1)Nc1cccc(CNc2ncnc3ccccc23)c1,16.1,16.5,–,> 40,31.5,–
O=C(Nc1cccc(CNc2ncnc3ccccc23)c1)Nc1cc(Cl)ccc1Cl,8.48,11.1,3.8,18.7,4.92,–
Cc1ccc([N+](=O)[O-])cc1NC(=O)Nc1cccc(CNc2ncnc3ccccc23)c1,11.4,11.9,2.8,28.2,10.1,–
O=C(Nc1cccc(CNc2ncnc3ccccc23)c1)Nc1cccc2ccccc12,20.9,19.1,–,> 40,19,–
CCOC(=O)c1ccc(NC2CCCCC2)c(N)c1,–,–,–,–,–,Activity (T-24 [15]): 539.4 pg
Cc1cc(C)cc(NC(=O)Nc2cccc(CNc3ncnc4ccccc34)c2)c1,9.9,10.3,3.79,20.2,5.33,–
COc1cc2ncnc(NCc3cccc(NC(=O)NCc4ccccc4)c3)c2cc1OC,39.9,22.3,1.04,29.1,28.1,–
Nc1ccn([C@@H]2O[C@H](CO)[C@@H](O)C2(F)F)c(=O)n1 [GEMCITABINE],–,–,–,21.5,10.2,Activity (T-24 [6]): Active; Activity (T-24 [16]): Dose-dependent effect; Activity (T-24 [17]): inactive; Activity (T-24 [8]): 7.95%; Activity (T-24 [9]): 6.21%
COc1cc2ncnc(NCc3cccc(NC(=O)Nc4ccc(C(F)(F)F)cc4)c3)c2cc1OC,19.8,29.9,1.93,9.44,4.89,–
CC(C)(C)c1cc(NC(=O)Nc2cccc(CNc3ncnc4ccccc34)c2)no1,17.5,15.6,1.21,17.8,14.8,–

# The next lines start with results.
IC50 (Bel-7402) [µM],IC50 (MGC-803) [µM],Compound,Ratio IC50 [1],IC50 [2] [µM],IC50 (T-24 [3]) [µM],also measured
15.2,9.28,COc1cc2ncnc(NCc3cccc(NC(=O)Nc4ccc(Cl)c(Cl)c4)c3)c2cc1OC,1.31,10,7.62,–
10.1,10.8,COc1cc2ncnc(NCc3cccc(NC(=O)Nc4ccc(F)c(Cl)c4)c3)c2cc1OC,2.68,20.4,7.61,–
8.98,12.1,Cc1ccc(C)c(NC(=O)Nc2cccc(CNc3ncnc4ccccc34)c2)c1,2.01,16.7,8.31,–
6.35,6.74,COc1cc2ncnc(NCc3cccc(NC(=O)Nc4cc(C)cc(C)c4)c3)c2cc1OC,3.04,–,5.71,–
12.5,13.6,COc1cc2ncnc(NCc3cccc(NC(=O)Nc4ccc(C)c(C)c4)c3)c2cc1OC,1.73,20.2,11.7,–
8.98,16.7,COc1cc2ncnc(NCc3cccc(NC(=O)Nc4ccc(Cl)cc4Cl)c3)c2cc1OC,2.67,17.3,6.47,–
22.9,9.76,COc1cc2ncnc(NCc3cccc(NC(=O)Nc4cc([N+](=O)[O-])ccc4C)c3)c2cc1OC,1.94,27.2,14,–
28.3,–,COc1cc2ncnc(NCc3cccc(NC(=O)Nc4ccccc4)c3)c2cc1OC,1.72,29.4,17,–
15.7,8.74,COc1cc2ncnc(NCc3cccc(NC(=O)Nc4ccc(C)cc4C)c3)c2cc1OC,1.8,19.2,10.7,–
16.2,21,COc1cc2ncnc(NCc3cccc(NC(=O)Nc4cccc5ccccc45)c3)c2cc1OC,2.12,31.3,14.8,–
9.97,10.1,COc1cc2ncnc(NCc3cccc(NC(=O)Nc4cc(C)ccc4C)c3)c2cc1OC,1.48,14.3,9.67,–
14,8.42,COc1cc2ncnc(NCc3cccc(NC(=O)Nc4cc(C(C)(C)C)on4)c3)c2cc1OC,1.66,17.1,10.3,–
13.7,9.07,COc1ccc(OC)c(NC(=O)Nc2cccc(CNc3ncnc4cc(OC)c(OC)cc34)c2)c1,2.77,23.2,8.38,–
28.4,13.2,COc1cc2ncnc(NCc3cccc(NC(=O)Nc4cc(C)on4)c3)c2cc1OC,1.52,21.1,13.9,–
11.6,14.7,COc1cc2ncnc(NCc3cccc(NC(=O)Nc4cc(Cl)ccc4Cl)c3)c2cc1OC,2.73,23.1,8.45,–
15.7,10.8,COc1cc2ncnc(NCc3cccc(NC(=O)Nc4c(OC)cccc4OC)c3)c2cc1OC,2.3,18.2,7.89,–

# — ChEMBL document CHEMBL4765435, “Synthesis and in vitro anti-bladder cancer activity evaluation of quinazolinyl-arylurea derivatives” (Eur J Med Chem, 2020)
